EP2 mod: modulators of human EP2 prostaglandin E2 receptor. P43116. EP2-expressing cells, cAMP HTRF FRET, PGE2 co-stimulation. induction, % at 25 µM. hit rate 0.83% among 260,000. AID 940;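 active = compounds whose cAMP rise, as percent of the full-agonist control response, exceeds 60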;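 note: rat C6 glioma line stably carrying human EP2 under a CMV promoter; the protocol text gives 20 µM as final concentration; 100% = response of wells given 1 µM PGE2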
Target sequence (P43116 whole entry, looked up): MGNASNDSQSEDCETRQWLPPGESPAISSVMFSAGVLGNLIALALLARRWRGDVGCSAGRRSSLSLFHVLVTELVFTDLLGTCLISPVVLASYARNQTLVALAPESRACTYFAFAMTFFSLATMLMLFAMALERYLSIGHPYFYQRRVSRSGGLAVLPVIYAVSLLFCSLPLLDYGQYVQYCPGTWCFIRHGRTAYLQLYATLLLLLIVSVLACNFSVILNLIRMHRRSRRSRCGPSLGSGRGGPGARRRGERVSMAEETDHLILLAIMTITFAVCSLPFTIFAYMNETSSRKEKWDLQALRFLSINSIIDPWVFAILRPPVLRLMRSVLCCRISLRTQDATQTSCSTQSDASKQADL
GPR7 antag: blocks human GPR7 receptor signaling; GPR7-expressing cells, fluorescence antagonist assay; inhibition, % at 4.4 µM; hit rate 1.1% among 290,000; in the data active = inhibition above about 16%, passing the limit was not always enough;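 note: cells stimulated with the agonist NPW; 0% = agonist with vehicle and 100% = vehicle without agonist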
Target sequence (P48145 whole entry, looked up): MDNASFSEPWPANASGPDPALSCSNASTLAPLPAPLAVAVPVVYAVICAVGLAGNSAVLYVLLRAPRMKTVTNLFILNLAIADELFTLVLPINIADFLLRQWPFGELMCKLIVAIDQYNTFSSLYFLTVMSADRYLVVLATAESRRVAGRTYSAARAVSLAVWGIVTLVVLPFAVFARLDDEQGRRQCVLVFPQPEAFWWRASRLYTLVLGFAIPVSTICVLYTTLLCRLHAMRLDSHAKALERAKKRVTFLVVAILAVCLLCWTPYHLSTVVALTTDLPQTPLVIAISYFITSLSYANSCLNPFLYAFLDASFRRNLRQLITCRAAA
OX1R antag-1: human HCRTR1 antagonism; inhibition, % at 5 µM; O43613; hit rate 0.43% among 330,000; AID 434989; CHO/OX1R cells, Fluo-8 calcium fluorescence, orexin A;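 active = inhibition above its plate's threshold, mean inhibition of all tested compounds on the plate plus 3 SD, cut at about 37% in these data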;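 note: 0% = orexin A challenge wells and 100% = SB-334867-A antagonist wells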
CHO parental Ca: counter-screen for OX1R antagonists: effect in parental CHO cells; hit rate 0.63% among 330,000; parental CHO-K1, ATP-induced calcium, Fluo-8 fluorescence; inhibition, % at 5.6 µM; AID 463079;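 active = inhibition above that plate's mean sample inhibition plus 3 SD, cut at about 26% in these data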;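 note: 0% = ATP-challenged DMSO wells and 100% = DMSO wells without ATP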
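Material – parental CHO cells · Reagent – ATP stimulus · Compound – single nominal dose of 5.6 µM per compound · Detection – Fluo-8 fluorescence · Read-out basis – percent inhibition of calcium signal · Controls – ATP-challenged DMSO wells low, unchallenged DMSO wells high · Repeats – no replicates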
EP2 antag: inhibitors of human EP2 prostaglandin E2 receptor; C6 glioma cells expressing human EP2, cAMP TR-FRET; cells stimulated with saturating PGE2; inhibition, % at 25 µM; hit rate 0.52% among 260,000; P43116; AID 1422;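 active = percent inhibition above 40 after rounding to a whole number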;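 note: rat C6 glioma host cells with rolipram phosphodiesterase inhibitor present; the protocol text gives 20 µM as final concentration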
OX1R antag-2: blocks the human orexin 1 receptor; OX1R-expressing cells, FRET antagonist read-out; inhibition, % at 6.6 µM; hit rate 1.8% among 330,000; in the data active = inhibition mostly above about 38%, no sharp cut-off; inactive = mostly below about 40%;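 note: 0% = agonist challenge alone and 100% = reference antagonist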
GPR7 antag cf: human GPR7 antagonism, confirmation assay; shares compounds with GPR7 antag; GPR7-expressing cells, calcium fluorescence antagonist mode; inhibition, % at 4.4 µM; hit rate 52% among 2,400; AID 1952; in the data active = inhibition above about 24%;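 note: stimulated with the GPR7 agonist NPW; 0% = agonist plus vehicle and 100% = vehicle alone without agonist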
MCHR1 antag: counter-screen for GPR7 antagonists: antagonists of human MCHR1. inhibition, % at 4.4 µM. hit rate 62% among 2,400. shares compounds with GPR7 antag. MCHR1-expressing cells, fluorescence antagonist assay; in the data active = inhibition above about 22%;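 note: 0% = vehicle with agonist and 100% = vehicle without agonist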
Active calls of the source: *; . = no result given. Compounds with a hit are over-represented: about 3.7% of the library has one in this group of screens.

SMILES	EP2 mod	GPR7 antag	OX1R antag-1	CHO parental Ca	EP2 antag	OX1R antag-2	GPR7 antag cf	MCHR1 antag
CC(=O)c1sc(-c2ccccn2)nc1C	1.0	-12.8	-15.2	-1.4	7.8	36.7	.	.
CCc1ccc(C2CC(c3ccccc3Cl)Nc3nc(N)nn32)cc1 (stereo unspecified)	-0.6	30.3*	-3.4	-8.9	13.1	9.9	42.3*	19.3
O=C(CSc1cn(CCNC(=O)c2cccs2)c2ccccc12)NCC1CCCO1 (stereo unspecified)	-7.8	-18.4	-0.8	-12.6	9.6	22.3	.	.
CCC(C)(C)NC(=O)c1cc(S(=O)(=O)N2CCc3ccccc32)cn1C	.	21.1*	-15.7	-1.2	.	8.2	9.7	35.4*
Cc1cccn2c(=O)c(/C=N/O)c(NCc3ccccc3)nc12	38.4	-9.5	-16.4	-10.3	8.9	8.7	.	.
CC(C)(O)C#Cc1ccc(C(=O)NCCc2ccc(S(N)(=O)=O)cc2)cc1	-11.9	14.3	-14.7	-6.8	4.0	8.4	.	.
C=CCN1CC(c2nc3ccccc3n2CCOc2ccccc2)CC1=O (stereo unspecified)	-16.9	32.7*	-6.8	-12.3	4.8	26.7	2.2	6.6
Cc1ccc(C(=O)N/N=C/c2ccc([N+](=O)[O-])s2)cc1	-31.0	-1.2	-2.9	6.1	-1.8	54.6	.	.
CN1C(=O)c2ccccc2NC(=O)[C@]12O[C@@H]2c1cccc(O)c1	23.1	.	-0.2	8.1	15.0	8.0	.	.
COc1ccc2cc([C@H](C)C(=O)N(C)Cc3ccccc3N3CCCC3)ccc2c1	.	27.9*	-5.7	-24.3	.	9.4	3.7	49.8*
O=C(Nc1ccc(Cl)cc1)c1cccc(NC2=NC3CS(=O)(=O)CC3S2)c1 (stereo unspecified)	.	24.1*	-14.9	-3.1	.	-0.4	-3.3	0.0
CC(C)C[C@H]1CN=C(Nc2ccccc2)N1CCCC1CCCCC1	.	55.4*	-42.2	-21.4	.	15.1	53.4*	38.6*
CNC[C@H](Cc1ccccc1)NC[C@@H](Cc1cccc2ccccc12)NCCc1ccc(C)cc1	.	43.4*	25.2	22.8	.	19.1	67.3*	75.8*
CN(C)CCNc1nc2sc3c(c2c(=O)n1CCc1ccccc1)CCCCC3	-42.8	26.4*	-6.1	9.9	12.8	7.0	42.8*	57.1*
Cc1ccc(SCC(=O)OCC(=O)NCCNC(=O)COC(=O)CSc2ccc(C)c(C)c2)cc1C	.	.	-1.8	1.3	.	16.1	.	.
Cc1ccc2c(c1)c1c3n2CCN(C(=O)CN2CCN(C)CC2)C3CCC1 (stereo unspecified)	-48.0	8.8	-32.1	-17.3	12.0	20.1	.	.
CC(C)c1nnc(NC(=O)Cc2c(F)cccc2Cl)s1	11.1	.	.	.	8.5	.	.	.
Cc1cccn2c(CNC3CCCc4ccccc43)c(C(=O)N3CCCCC3)nc12 (stereo unspecified)	9.3	34.1*	-41.3	-23.9	4.8	27.2	17.3	16.6
CN(C)S(=O)(=O)N1CCC(Oc2ccc(C(=O)NC3Cc4ccccc4C3)cc2)CC1	.	50.9*	-4.4	0.6	.	12.6	65.8*	74.6*
CC(NC(=S)Nc1ccc(F)cc1)C(c1cccs1)N1CCOCC1 (stereo unspecified)	-7.6	22.9*	-25.7	-18.6	13.3	-9.9	20.6	-7.1
O=C(COc1ccc(Cl)cc1Cl)NN=C1CCCCC1	6.5	-2.1	-2.5	-5.9	1.8	4.2	.	.
O=C(Nc1nc2c(F)cccc2s1)C1CC1	.	28.6*	8.1	3.3	.	5.2	-3.7	12.1
Cc1ccc(C(=O)O/N=C2\CC3CCC2(C)C3(C)C)cc1 (stereo unspecified)	-59.1	-14.3	-18.4	-18.6	8.0	10.7	.	.
C/C(=N\Nc1ccc([N+](=O)[O-])cc1[N+](=O)[O-])C(C)C(C)C (stereo unspecified)	13.9	-14.8	-16.3	-6.7	4.4	19.4	.	.
O=C1CC(N2CCN(c3ccc(F)cc3)CC2)C(=O)N1Cc1ccccc1 (stereo unspecified)	.	-3.0	-7.6	-4.9	.	5.4	.	.
SMILES	EP2 mod	GPR7 antag	OX1R antag-1	CHO parental Ca	EP2 antag	OX1R antag-2	GPR7 antag cf	MCHR1 antag
O=C(Cc1cccs1)N(Cc1ccco1)C1(C(=O)NC2CCCCC2)CCCCC1	58.7	43.9*	-31.6	-1.8	4.3	15.3	47.0*	52.5*
O=C(c1ccccc1C(=O)N1CCN(c2ccccc2)CC1)N1CCN(c2ccccc2)CC1	-1.1	-7.8	-27.9	-15.8	8.5	10.6	.	.
COc1ccccc1NC(=O)c1nc(S(=O)(=O)Cc2ccccc2)ncc1Cl	.	32.5*	26.6	16.6	.	8.8	40.9*	29.5*
CC(=O)c1cccc(NC(=O)c2ccc3c(c2)CCCC3)c1	.	43.0*	5.2	-19.2	.	32.6	8.4	41.4*
CCC(C)OC(=O)C1=C(C)NC2=C(C(=O)CC(c3ccc(OC)c(OC)c3)C2)C1c1ccc(C)o1 (stereo unspecified)	8.8	.	.	.	11.7	.	.	.
CCOC(=O)C(C(=O)OCC)C(C)(C)/C(C)=N\Nc1ccc([N+](=O)[O-])cc1[N+](=O)[O-]	10.1	2.1	3.6	-0.9	7.2	32.3	.	.
COc1ccc2[nH]c(=O)c(CN(C(=O)c3ccccn3)C3CCCCC3)cc2c1	-5.2	23.4*	-11.8	-22.1	12.8	15.0	9.3	-11.5
CN(Cc1cccc(Cl)c1)C(=O)C1CCC(=O)N(C2CC2)C1 (stereo unspecified)	.	22.5*	-20.5	-5.8	.	-1.0	-8.6	11.9
O=C1CCC(C(=O)N(Cc2ccco2)C2(C(=O)NC3CCCC3)CCCCC2)N1 (stereo unspecified)	9.2	28.3*	-8.6	-10.5	7.7	0.5	21.6	17.1
CCc1ccccc1NC(=S)N(Cc1ccco1)Cc1cc2ccc(C)cc2[nH]c1=O	36.9	.	.	.	10.4	.	.	.
Cc1ccc(OCc2cc(C(=O)N3CCC(c4ccccc4Cl)C3)no2)cc1C (stereo unspecified)	.	6.9	-21.6	-14.9	.	2.4	.	.
CCCCCOc1ccc(OC(=O)c2ccncc2)cc1	28.5	26.6*	-28.3	1.0	7.3	11.9	0.5	-3.7
O=C(Nc1ccc(F)cc1)Nc1cnccn1	.	-4.3	-6.0	1.1	.	4.5	.	.
CC(=O)c1ccc(NC(=O)C(C)N(C)CC(=O)Nc2ccc(N3CCOCC3)cc2)cc1 (stereo unspecified)	-13.8	25.6*	-19.1	-7.6	10.7	33.9	12.5	-1.0
Cc1ccc(CC(=O)Nc2ccc([N+](=O)[O-])cc2C)cc1	-3.9	-2.8	-2.2	11.2	1.4	4.5	.	.
